The term IC50 denotes the concentration that inhibits the measured activity by half. A low value points to greater potency in that assay.

Assay [1] is described as follows: Selectivity index ratio of IC50 for MAOB to IC50 for MAOA. In a few lines: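 Bovine brain mitochondria (6 mg/ml) in 0.25 M phosphate buffer, pH 7.4, with 0.1 mM isoform-specific substrate. Compound in propylene glycol at 0.5 nM–0.1 M; 60 min at 37 °C, perchloric acid stop, fluorimetric read. Six samples in duplicate; ratio of the MAO-B and MAO-A IC50s.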
Assay [2] in a line: Inhibition of MAOA by spectrofluorimetry.
The target in assay [3] is Amine oxidase [flavin-containing] B (Bos taurus) (UniProt P56560).
Sequence of Amine oxidase [flavin-containing] B (Bos taurus) (P56560 whole entry, looked up): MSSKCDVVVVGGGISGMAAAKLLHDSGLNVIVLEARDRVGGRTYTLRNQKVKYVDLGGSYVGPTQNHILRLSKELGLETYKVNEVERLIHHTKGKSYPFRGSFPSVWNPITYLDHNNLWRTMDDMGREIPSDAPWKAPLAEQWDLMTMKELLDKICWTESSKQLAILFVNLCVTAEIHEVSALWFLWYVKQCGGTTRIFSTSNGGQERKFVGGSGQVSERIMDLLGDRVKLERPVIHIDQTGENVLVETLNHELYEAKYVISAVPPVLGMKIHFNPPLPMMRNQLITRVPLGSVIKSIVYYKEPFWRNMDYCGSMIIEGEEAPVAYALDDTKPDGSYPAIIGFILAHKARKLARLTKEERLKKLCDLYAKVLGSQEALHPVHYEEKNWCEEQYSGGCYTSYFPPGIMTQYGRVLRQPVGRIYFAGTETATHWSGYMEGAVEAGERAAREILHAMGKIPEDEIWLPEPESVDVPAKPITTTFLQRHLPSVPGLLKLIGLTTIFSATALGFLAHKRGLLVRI

On to `Oc1ccc(/C=N/Nc2nc3ccccc3nc2Cc2ccccc2)cc1`, for which, in assay [1], the Ratio IC50 worked out at 2.32e+06. Moreover, the IC50 in assay [2] was found to be 0.0034 µM; in assay [3] it was 7900 µM.
On the same counts, the results for `O=C(c1ccccc1)c1nc2ccccc2n2c(-c3ccc([N+](=O)[O-])cc3)nnc12` are 10400, 0.022 µM and 230 µM.
In the same order, the values of `C/C(=N\Nc1nc2ccccc2nc1Cc1ccccc1)c1ccc(O)cc1` are 3e+06, 0.0028 µM and 8400 µM.
In the case of `COc1ccc(/C=N/Nc2nc3ccccc3nc2Cc2ccccc2)cc1`, the midpoint of inhibition in assay [3], the IC50, lay at 79 µM.
As for `C/C(=N\Nc1nc2ccccc2nc1Cc1ccccc1)c1ccccc1`, in assay [1], the Ratio IC50 is 12400. Also, the IC50 in assay [2] was 0.079 µM; in assay [3], 980 µM.
Turning to `COc1ccc(/C(C)=N/Nc2nc3ccccc3nc2Cc2ccccc2)cc1`, in assay [1], the Ratio IC50 worked out at 3140. Moreover, the IC50 in assay [2] is 0.089 µM; in assay [3], 280 µM.
On to `C=NNc1nc2ccccc2nc1Cc1ccccc1`, for which the Ratio IC50 in assay [1] was found to be 10400. Further, the IC50 in assay [2] worked out at 0.086 µM; in assay [3] it was 950 µM.
In the same order, the values of `COc1cc(/C(C)=N/Nc2nc3ccccc3nc2Cc2ccccc2)cc(OC)c1OC` are 8960, 0.029 µM and 260 µM.
Turning to `CN(C)c1ccc(-c2nnc3c(C(=O)c4ccccc4)nc4ccccc4n23)cc1Br`, the IC50 in assay [3] was found to be 73 µM.
Consider `COc1ccccc1/C=N/Nc1nc2ccccc2nc1Cc1ccccc1`, for which, in assay [1], the Ratio IC50 was 9510. Further, the half-inhibitory concentration (IC50) in assay [2] was 0.083 µM; in assay [3], 790 µM.
On to `O=C(c1ccccc1)c1nc2ccccc2n2c(-c3ccccc3)nnc12`, for which the Ratio IC50 in assay [1] was 88800. Also, the IC50 in assay [2] turned out to be 0.0027 µM; in assay [3], 240 µM.
In the case of `Clc1ccccc1-c1nnc2c(Cc3ccccc3)nc3ccccc3n12`, the Ratio IC50 in assay [1] amounted to 11800. Also, the values for the IC50 in assay [2] and in assay [3] were 0.0061 µM and 72 µM, respectively.
In the same order, the values of `C/C(=N\Nc1nc2ccccc2nc1Cc1ccccc1)c1ccc(N)cc1` are 87700, 0.0098 µM and 860 µM.
On the same counts, the results for `CN(C)c1ccc(-c2nnc3c(C(=O)c4ccccc4)nc4ccccc4n23)cc1` are 2.7e+06, 0.0027 µM and 7300 µM.
On the same counts, the results for `Clc1ccccc1/C=N/Nc1nc2ccccc2nc1Cc1ccccc1` are 15000, 0.0058 µM and 87 µM.
As for `COc1ccc(-c2nnc3c(C(=O)c4ccccc4)nc4ccccc4n23)cc1OC`, the Ratio IC50 in assay [1] turned out to be 12600. Further, the IC50 amounted to 0.0068 µM in assay [2] and 86 µM in assay [3].
In the case of `COc1ccc(-c2nnc3c(C(=O)c4ccccc4)nc4ccccc4n23)cc1`, in assay [3], the midpoint of inhibition, the IC50, lay at 85 µM.
Take `C/C(=N\Nc1nc2ccccc2nc1Cc1ccccc1)c1cccs1`: in assay [1], the Ratio IC50 came to 13300. Also, the IC50 is 0.064 µM in assay [2] and 850 µM in assay [3].
With `C/C(=N\Nc1nc2ccccc2nc1Cc1ccccc1)c1ccc(C)cc1`, in assay [1], the Ratio IC50 amounted to 8600. In addition, the IC50 in assay [2] came out at 0.086 µM; in assay [3] it was 740 µM.
Turning to `C/C(=N\Nc1nc2ccccc2nc1Cc1ccccc1)c1ccccn1`, the Ratio IC50 in assay [1] came to 10800. The IC50 in assay [2] came to 0.091 µM; in assay [3] it was 980 µM.
On the same counts, the results for `O=C(c1ccccc1)c1nc2ccccc2n2c(-c3ccccc3Cl)nnc12` are 4310, 0.088 µM and 380 µM.
In the same order, the values of `c1ccc(Cc2nc3ccccc3n3cnnc23)cc1` are 1090, 0.087 µM and 95 µM.
In the same order, the values of `C(=N\Nc1nc2ccccc2nc1Cc1ccccc1)/c1ccccc1` are 3950, 0.081 µM and 320 µM.
As for `O=C(c1ccccc1)c1nc2ccccc2n2cnnc12`, the Ratio IC50 in assay [1] was found to be 1250. The figures for the IC50 in assay [2] and in assay [3] were 0.75 µM and 940 µM, respectively.
In the same order, the values of `CN(C)c1ccc(/C=N/Nc2nc3ccccc3nc2Cc2ccccc2)cc1` are 10600, 0.083 µM and 880 µM.
`Cc1ccsc1/C=N/Nc1nc2ccccc2nc1Cc1ccccc1` came in with an IC50 in assay [3] of 860 µM.
As for `COc1ccc(/C=N/Nc2nc3ccccc3nc2Cc2ccccc2)cc1OC`, the Ratio IC50 in assay [1] amounted to 8210. For the same compound, the IC50 in assay [2] is 0.056 µM; in assay [3] it was 460 µM.
As for `C/C(=N\Nc1nc2ccccc2nc1Cc1ccccc1)c1ccc([N+](=O)[O-])cc1`, in assay [3], the IC50 turned out to be 89 µM.
For the compound `Clc1ccc(/C=N/Nc2nc3ccccc3nc2Cc2ccccc2)cc1`, the Ratio IC50 in assay [1] worked out at 1100. The half-maximal inhibitory concentration (IC50) amounted to 0.076 µM in assay [2] and 84 µM in assay [3].
In the case of `c1ccc(Cc2nc3ccccc3n3c(-c4ccccc4)nnc23)cc1`, the Ratio IC50 in assay [1] came out at 12000. Also, the IC50 is 0.082 µM in assay [2] and 980 µM in assay [3].
`C(=N\Nc1nc2ccccc2nc1Cc1ccccc1)/c1ccc2c(c1)OCO2` showed an IC50 in assay [3] of 87 µM.

Source of the values: ChEMBL document CHEMBL1255505, “Synthesis of new series of quinoxaline based MAO-inhibitors and docking studies” (Eur J Med Chem, 2010).
